Experiments:
[1] = Inhibition of SETD7 V274E mutant (unknown origin) using biotinylated H3 (1-25) peptide as substrate incubated for 1 hrs in presence of 3H-SAM by radioactivity based assay; set-up: species or system Homo sapiens
Method in brief: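 Scintillation proximity assay on recombinant E. coli-expressed human SETD7(1–366) mutant forms. Read-out was incorporation of the ³H-methyl group from ³H-SAM into histone H3(1–25) peptide, with 2 µM SAM, 2 µM H3(1–25) and 2 nM enzyme. IC50 is given as the mean ± SD of triplicate runs.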

[2] = Permeability of compound in MDCKII-LE cells; format: ADME, cell-based, Canis lupus familiaris; settings: dog, MDCK; read-out: permeability
MDA-MB-231 = test: Cytotoxicity against human MDA-MB-231 cells assessed as reduction in cell viability at <50 uM by alamar blue assay; format: toxicity, cell-based; settings: mda-mb-231, 50 µM
U2OS = test: Cytotoxicity against human U2OS cells assessed as reduction in cell viability at <50 uM by alamar blue assay; format: toxicity, cell-based
[3] = target: Adenosine receptor A2b (Homo sapiens) (UniProt P29275); test: Inhibition of human A2B receptor at 10 uM relative to control
[4] = target: Alpha-2B adrenergic receptor (Homo sapiens) (UniProt P18089); test: Inhibition of human alpha 2B receptor at 10 uM relative to control
[5] = target: Alpha-2C adrenergic receptor (Homo sapiens) (UniProt P18825); test: Inhibition of human alpha 2C receptor at 10 uM relative to control
[6] = target: Beta-2 adrenergic receptor (Homo sapiens) (UniProt P07550); test: Inhibition of human beta 2 receptor at 10 uM relative to control
[7] = target: Cholecystokinin receptor type A (Homo sapiens) (UniProt P32238); test: Inhibition of human CCK1 receptor at 10 uM relative to control
[8] = target: D(2) dopamine receptor (Homo sapiens) (UniProt P14416); test: Inhibition of human D2S receptor at 10 uM relative to control
[9] = target: D(3) dopamine receptor (Homo sapiens) (UniProt P35462); test: Inhibition of human D3 receptor at 10 uM relative to control
[10] = target: GABA-A receptor; alpha-1/beta-2/gamma-2 (Homo sapiens) (UniProt P14867+P47870+P18507); test: Inhibition of human GABA alpha1/beta2/gamma2 at 10 uM relative to control; format: protein-complex assay
[11] = target: Gamma-aminobutyric acid receptor subunit beta-1 (Homo sapiens) (UniProt P18505); test: Inhibition of human GABA beta 1b at 10 uM relative to control
[12] = target: Glucagon receptor (Homo sapiens) (UniProt P47871); test: Inhibition of human Glucagon receptor at 10 uM relative to control
[13] = target: Glutamate [NMDA] receptor (Homo sapiens) (UniProt Q05586+Q12879+Q13224+O15399+O60391+Q14957+Q8TCU5); test: Inhibition of NMDA receptor (unknown origin) at 10 uM relative to control; format: protein-complex assay
Homo sapiens [14] = organism: Homo sapiens; test: Inhibition of strychnine-insensitive glycine receptor (unknown origin) at 10 uM relative to control
[15] = target: Histamine H1 receptor (Homo sapiens) (UniProt P35367); test: Inhibition of human H1 receptor at 10 uM relative to control
[16] = target: Melanin-concentrating hormone receptor 1 (Homo sapiens) (UniProt Q99705); test: Inhibition of human MCH1 receptor at 10 uM relative to control
[17] = target: Melanocortin receptor 4 (Homo sapiens) (UniProt P32245); test: Inhibition of human MC4 at 10 uM relative to control
[18] = target: Substance-K receptor (Homo sapiens) (UniProt P21452); test: Inhibition of human NK2 receptor at 10 uM relative to control
[19] = target: Delta-type opioid receptor (Homo sapiens) (UniProt P41143); test: Inhibition of human delta 2 opioid receptor at 10 uM relative to control
[20] = target: Mu-type opioid receptor (Homo sapiens) (UniProt P35372); test: Inhibition of human mu opioid receptor at 10 uM relative to control
Homo sapiens [21] = organism: Homo sapiens; test: Inhibition of human NOP(ORL1) at 10 uM relative to control
[22] = target: Platelet-activating factor receptor (Homo sapiens) (UniProt P25105); test: Inhibition of human PAF receptor at 10 uM relative to control
[23] = target: Prostacyclin receptor (Homo sapiens) (UniProt P43119); test: Inhibition of human IP (PGI2) receptor at 10 uM relative to control
[24] = target: Oxysterols receptor LXR-beta (Homo sapiens) (UniProt P55055); test: Inhibition of human LXRbeta at 10 uM relative to control
[25] = target: 5-hydroxytryptamine receptor 1A (Homo sapiens) (UniProt P08908); test: Inhibition of human 5-HT1A receptor at 10 uM relative to control
[26] = target: 5-hydroxytryptamine receptor 1B (Homo sapiens) (UniProt P28222); test: Inhibition of 5-HT1B receptor (unknown origin) at 10 uM relative to control
Homo sapiens [27] = organism: Homo sapiens; test: Inhibition of human 5-HT3 receptor at 10 uM relative to control
[28] = target: 5-hydroxytryptamine receptor 4 (Homo sapiens) (UniProt Q13639); test: Inhibition of human 5-HT4e receptor at 10 uM relative to control
Homo sapiens [29] = organism: Homo sapiens; test: Inhibition of human sigma receptor at 10 uM relative to control
[30] = target: Somatostatin receptor type 4 (Homo sapiens) (UniProt P31391); test: Inhibition of human sst4 at 10 uM relative to control
[31] = target: Estrogen receptor (Homo sapiens) (UniProt P03372); test: Inhibition of human ERalpha at 10 uM relative to control
[32] = target: Androgen receptor (Homo sapiens) (UniProt P10275); test: Inhibition of human AR at 10 uM relative to control
Homo sapiens [33] = organism: Homo sapiens; test: Inhibition of human UT at 10 uM relative to control
[34] = target: Vasopressin V1a receptor (Homo sapiens) (UniProt P37288); test: Inhibition of human V1a at 10 uM relative to control
Homo sapiens [35] = organism: Homo sapiens; test: Inhibition of Ca2+ channel L, diltiazem site(unknown origin) at 10 uM relative to control
[36] = target: Nitric oxide synthase, inducible (Homo sapiens) (UniProt P35228); test: Inhibition of inducible NOS (unknown origin) at 10 uM relative to control
[37] = target: 3',5'-cyclic-AMP phosphodiesterase 4D (Homo sapiens) (UniProt Q08499); test: Inhibition of human PDE4D2 at 10 uM relative to control
[38] = target: Matrix metalloproteinase-9 (Homo sapiens) (UniProt P14780); test: Inhibition of human MMP-9 at 10 uM relative to control
Homo sapiens [39] = organism: Homo sapiens; test: Inhibition of human CDK2/CycA at 10 uM relative to control
[40] = target: Vascular endothelial growth factor receptor 1 (Homo sapiens) (UniProt P17948); test: Inhibition of human FLT-1 kinase (VEGFR1) at 10 uM relative to control
Motilin receptor = Motilin receptor (Homo sapiens, UniProt O43193); test: Inhibition of human motilin receptor

Nitric oxide synthase, inducible (Homo sapiens), sequence (P35228 whole entry): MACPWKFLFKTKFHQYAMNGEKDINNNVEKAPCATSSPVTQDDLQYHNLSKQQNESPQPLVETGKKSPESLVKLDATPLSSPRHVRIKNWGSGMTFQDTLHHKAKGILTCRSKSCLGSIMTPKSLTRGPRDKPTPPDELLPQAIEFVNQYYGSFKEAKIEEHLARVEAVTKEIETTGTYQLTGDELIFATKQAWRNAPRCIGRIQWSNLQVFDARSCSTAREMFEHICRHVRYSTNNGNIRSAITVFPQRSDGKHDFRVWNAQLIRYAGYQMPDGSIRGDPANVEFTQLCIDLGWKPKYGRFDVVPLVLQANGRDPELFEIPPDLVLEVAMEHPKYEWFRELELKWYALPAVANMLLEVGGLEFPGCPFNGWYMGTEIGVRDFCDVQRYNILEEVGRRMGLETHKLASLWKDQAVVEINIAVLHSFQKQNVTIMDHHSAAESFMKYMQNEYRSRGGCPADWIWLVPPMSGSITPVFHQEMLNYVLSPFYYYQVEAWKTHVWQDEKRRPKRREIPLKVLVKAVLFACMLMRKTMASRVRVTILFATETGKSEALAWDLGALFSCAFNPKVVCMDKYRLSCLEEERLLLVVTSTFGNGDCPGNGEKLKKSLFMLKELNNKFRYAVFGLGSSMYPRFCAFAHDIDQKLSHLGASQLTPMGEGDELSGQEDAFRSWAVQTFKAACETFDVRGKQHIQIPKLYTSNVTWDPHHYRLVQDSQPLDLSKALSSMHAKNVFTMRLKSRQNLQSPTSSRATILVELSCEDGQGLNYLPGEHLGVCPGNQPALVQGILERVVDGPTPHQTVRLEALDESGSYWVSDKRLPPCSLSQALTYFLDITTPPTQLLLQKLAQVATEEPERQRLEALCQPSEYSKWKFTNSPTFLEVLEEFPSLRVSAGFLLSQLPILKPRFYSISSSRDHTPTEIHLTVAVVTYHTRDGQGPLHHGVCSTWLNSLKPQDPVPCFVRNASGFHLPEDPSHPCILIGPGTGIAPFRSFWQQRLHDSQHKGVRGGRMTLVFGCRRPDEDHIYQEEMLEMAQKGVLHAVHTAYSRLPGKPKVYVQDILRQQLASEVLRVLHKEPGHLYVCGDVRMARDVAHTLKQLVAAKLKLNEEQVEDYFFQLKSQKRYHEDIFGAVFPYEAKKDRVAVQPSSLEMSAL
Histamine H1 receptor (Homo sapiens), sequence (P35367 whole entry): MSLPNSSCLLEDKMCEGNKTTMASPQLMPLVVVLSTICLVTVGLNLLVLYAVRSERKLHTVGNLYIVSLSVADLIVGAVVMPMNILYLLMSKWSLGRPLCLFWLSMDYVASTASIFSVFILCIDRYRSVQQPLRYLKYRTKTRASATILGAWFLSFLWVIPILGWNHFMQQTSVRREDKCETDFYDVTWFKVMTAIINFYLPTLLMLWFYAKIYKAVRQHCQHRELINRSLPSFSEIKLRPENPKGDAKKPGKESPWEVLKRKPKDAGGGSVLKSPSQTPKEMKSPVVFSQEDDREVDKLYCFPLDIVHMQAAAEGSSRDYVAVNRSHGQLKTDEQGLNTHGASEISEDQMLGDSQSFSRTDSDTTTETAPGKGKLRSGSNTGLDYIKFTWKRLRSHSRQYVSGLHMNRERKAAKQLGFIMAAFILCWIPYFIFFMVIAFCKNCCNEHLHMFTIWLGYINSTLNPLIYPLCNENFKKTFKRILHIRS
3',5'-cyclic-AMP phosphodiesterase 4D (Homo sapiens), sequence (Q08499 whole entry): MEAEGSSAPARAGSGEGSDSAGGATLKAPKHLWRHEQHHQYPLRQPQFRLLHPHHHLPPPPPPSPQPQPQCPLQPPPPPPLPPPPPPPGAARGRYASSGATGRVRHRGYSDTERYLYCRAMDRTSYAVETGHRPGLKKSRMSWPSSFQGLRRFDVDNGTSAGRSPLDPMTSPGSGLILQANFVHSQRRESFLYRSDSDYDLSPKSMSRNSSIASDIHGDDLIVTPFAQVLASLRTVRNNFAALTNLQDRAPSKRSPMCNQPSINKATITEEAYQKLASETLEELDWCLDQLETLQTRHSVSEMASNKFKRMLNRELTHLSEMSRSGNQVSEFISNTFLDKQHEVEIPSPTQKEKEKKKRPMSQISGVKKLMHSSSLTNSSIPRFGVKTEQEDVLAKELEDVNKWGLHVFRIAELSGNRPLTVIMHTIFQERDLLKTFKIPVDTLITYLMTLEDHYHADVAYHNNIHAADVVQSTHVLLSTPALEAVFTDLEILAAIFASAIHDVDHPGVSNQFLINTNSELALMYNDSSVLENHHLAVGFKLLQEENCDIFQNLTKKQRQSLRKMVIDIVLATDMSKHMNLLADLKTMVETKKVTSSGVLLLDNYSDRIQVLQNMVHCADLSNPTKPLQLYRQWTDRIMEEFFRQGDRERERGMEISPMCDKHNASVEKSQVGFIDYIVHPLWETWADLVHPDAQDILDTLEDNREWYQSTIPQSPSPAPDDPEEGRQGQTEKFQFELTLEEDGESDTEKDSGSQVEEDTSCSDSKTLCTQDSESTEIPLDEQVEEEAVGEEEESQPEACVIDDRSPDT
Alpha-2C adrenergic receptor (Homo sapiens), sequence (P18825 whole entry): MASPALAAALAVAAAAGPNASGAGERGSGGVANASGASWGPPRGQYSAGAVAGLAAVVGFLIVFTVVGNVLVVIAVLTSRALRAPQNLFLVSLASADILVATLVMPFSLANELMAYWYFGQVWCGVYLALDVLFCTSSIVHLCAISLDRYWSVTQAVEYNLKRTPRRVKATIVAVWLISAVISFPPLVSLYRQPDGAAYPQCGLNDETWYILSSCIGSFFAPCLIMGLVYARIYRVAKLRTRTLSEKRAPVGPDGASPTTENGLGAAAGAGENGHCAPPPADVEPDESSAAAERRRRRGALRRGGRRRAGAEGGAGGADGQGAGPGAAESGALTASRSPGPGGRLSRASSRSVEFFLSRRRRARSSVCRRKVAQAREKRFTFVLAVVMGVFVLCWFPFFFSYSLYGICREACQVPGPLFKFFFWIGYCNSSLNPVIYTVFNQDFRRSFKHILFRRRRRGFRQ
Melanocortin receptor 4 (Homo sapiens), sequence (P32245 whole entry): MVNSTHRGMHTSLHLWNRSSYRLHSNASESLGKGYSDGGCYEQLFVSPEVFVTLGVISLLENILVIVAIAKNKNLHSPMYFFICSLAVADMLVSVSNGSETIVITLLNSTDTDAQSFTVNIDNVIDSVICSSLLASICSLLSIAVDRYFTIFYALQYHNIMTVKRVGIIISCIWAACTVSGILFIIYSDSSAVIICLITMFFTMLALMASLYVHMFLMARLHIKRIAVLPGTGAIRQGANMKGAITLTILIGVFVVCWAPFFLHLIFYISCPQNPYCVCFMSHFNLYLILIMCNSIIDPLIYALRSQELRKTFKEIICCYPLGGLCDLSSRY
Glucagon receptor (Homo sapiens), sequence (P47871 whole entry): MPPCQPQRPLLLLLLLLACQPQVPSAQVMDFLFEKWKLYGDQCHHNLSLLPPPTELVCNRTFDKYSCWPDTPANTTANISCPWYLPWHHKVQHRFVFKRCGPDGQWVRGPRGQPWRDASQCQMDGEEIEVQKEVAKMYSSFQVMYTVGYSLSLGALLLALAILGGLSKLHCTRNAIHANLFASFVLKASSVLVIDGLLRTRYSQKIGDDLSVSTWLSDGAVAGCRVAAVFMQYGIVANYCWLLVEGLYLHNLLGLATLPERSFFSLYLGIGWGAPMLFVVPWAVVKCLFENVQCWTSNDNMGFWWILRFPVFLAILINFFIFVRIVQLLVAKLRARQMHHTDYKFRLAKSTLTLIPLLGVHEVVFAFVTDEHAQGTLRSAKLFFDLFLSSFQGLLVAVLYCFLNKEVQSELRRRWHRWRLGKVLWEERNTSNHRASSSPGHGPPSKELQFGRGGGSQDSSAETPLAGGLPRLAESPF
Substance-K receptor (Homo sapiens), sequence (P21452 whole entry): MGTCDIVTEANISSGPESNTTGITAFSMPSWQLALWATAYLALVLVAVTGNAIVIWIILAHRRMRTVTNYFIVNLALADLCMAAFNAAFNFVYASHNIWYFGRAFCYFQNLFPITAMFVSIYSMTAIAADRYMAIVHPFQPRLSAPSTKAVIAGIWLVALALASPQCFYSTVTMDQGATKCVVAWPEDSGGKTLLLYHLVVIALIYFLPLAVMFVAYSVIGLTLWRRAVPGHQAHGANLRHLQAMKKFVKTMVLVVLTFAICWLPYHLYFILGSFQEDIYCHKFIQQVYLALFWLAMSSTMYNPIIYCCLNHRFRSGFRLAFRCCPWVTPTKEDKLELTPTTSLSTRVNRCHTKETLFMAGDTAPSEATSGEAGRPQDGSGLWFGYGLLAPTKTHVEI
5-hydroxytryptamine receptor 4 (Homo sapiens), sequence (Q13639 whole entry): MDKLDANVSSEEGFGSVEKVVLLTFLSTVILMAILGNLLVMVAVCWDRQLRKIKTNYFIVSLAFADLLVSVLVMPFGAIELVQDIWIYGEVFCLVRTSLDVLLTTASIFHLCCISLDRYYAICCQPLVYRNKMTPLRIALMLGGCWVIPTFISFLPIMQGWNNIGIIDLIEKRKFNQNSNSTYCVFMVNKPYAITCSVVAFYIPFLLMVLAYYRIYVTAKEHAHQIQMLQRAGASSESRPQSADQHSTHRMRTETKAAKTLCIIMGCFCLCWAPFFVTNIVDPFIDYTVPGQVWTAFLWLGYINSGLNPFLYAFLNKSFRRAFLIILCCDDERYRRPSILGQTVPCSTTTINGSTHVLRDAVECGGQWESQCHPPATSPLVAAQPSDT
Cholecystokinin receptor type A (Homo sapiens), sequence (P32238 whole entry): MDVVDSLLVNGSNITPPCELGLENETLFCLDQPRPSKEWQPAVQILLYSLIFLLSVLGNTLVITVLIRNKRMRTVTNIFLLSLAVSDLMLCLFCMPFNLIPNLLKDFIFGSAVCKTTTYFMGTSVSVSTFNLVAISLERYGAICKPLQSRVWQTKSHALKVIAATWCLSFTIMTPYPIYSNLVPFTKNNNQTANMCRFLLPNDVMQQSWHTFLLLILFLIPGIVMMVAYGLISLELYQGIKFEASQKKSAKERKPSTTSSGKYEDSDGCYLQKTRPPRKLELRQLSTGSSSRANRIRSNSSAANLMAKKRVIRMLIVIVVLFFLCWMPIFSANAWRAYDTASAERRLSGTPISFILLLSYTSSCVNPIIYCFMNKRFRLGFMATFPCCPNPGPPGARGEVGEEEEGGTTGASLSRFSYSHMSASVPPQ

In the case of O=C([C@@H](Cc1cccc(C(F)(F)F)c1)NS(=O)(=O)c1cc(F)c2c(c1)CCNC2)N1CCCC1, the IC50 [1] is reported as 10.8 µM, the Papp [2] is reported as 6.48 ×10⁻⁶ cm/s and the Activity (MDA-MB-231) is reported as “Non-Toxic”. The Activity (U2OS) was “Non-Toxic”, the inhibition [3] was -3% and the inhibition [4] was 79%. It also gave an inhibition [5] of 10%, an inhibition [6] of -4% and an inhibition [7] of 8%. The inhibition [8] was 39%, the inhibition [9] was 43% and the inhibition [10] was -10%. It also gave an inhibition [11] of 5%, an inhibition [12] of 1% and an inhibition [13] of -8%. The inhibition (Homo sapiens [14]) was -1%, the inhibition [15] was 10% and the inhibition [16] was -1%. The inhibition [17] was 15%, the inhibition [18] was 28% and the inhibition [19] was 47%. For the same molecule, the inhibition [20] was 47%, the inhibition (Homo sapiens [21]) was 11% and the inhibition [22] was 6%. The inhibition [23] was -7%, the inhibition [24] was 5% and the inhibition [25] was 0%. The inhibition [26] was 7%, the inhibition (Homo sapiens [27]) was -2% and the inhibition [28] was -4%. It also gave an inhibition (Homo sapiens [29]) of 49%, an inhibition [30] of 27% and an inhibition [31] of -5%. It also gave an inhibition [32] of 1%, an inhibition (Homo sapiens [33]) of 38% and an inhibition [34] of 8%. The inhibition (Homo sapiens [35]) was 52%, the inhibition [36] was -7% and the inhibition [37] was 1%. It also gave an inhibition [38] of -9%, an inhibition (Homo sapiens [39]) of -1% and an inhibition [40] of 1%. The IC50 (Motilin receptor) was 7.2 µM.

Source: ChEMBL document CHEMBL5705898 (Proc Natl Acad Sci U S A, 2014)
